How the values were obtained:
Plasmodium falciparum [1] = assay: Antimalarial activity against chloroquine-resistant Plasmodium falciparum W2 by pLDH assay; assay type: functional, organism-based
Procedure, shortened: (§1)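 P. falciparum clones D10 (CQ-sensitive, moderately mefloquine-resistant) and W2 (CQ-resistant, mefloquine-susceptible) kept in human A+ RBCs in RPMI 1640 with 10% A+ plasma, HEPES and glutamine under 1% O2/5% CO2/94% N2. Asynchronous cultures (1-1.5% parasitemia, 1% hematocrit) exposed to serial dilutions (DMSO <1% final) for 72 h at 37 °C. Parasite LDH read at OD650. IC50 reported as mean ± SD of four experiments in triplicate.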

Plasmodium falciparum [2] = assay: Antimalarial activity against chloroquine-sensitive Plasmodium falciparum D10 by pLDH assay; assay type: functional, organism-based; procedure, shortened: as §1

## CC[C@H](C[C@@]1(C)C[C@@H](CC)[C@@H](CC(=O)OC)OO1)[C@H]1O[C@@H]1CC
Plasmodium falciparum [1]
  IC50: 500 nM
Plasmodium falciparum [2]
  IC50: 1050 nM

## CC/C=C/[C@H](CC)C[C@@]1(C)C[C@@H](CC)[C@@H](CCOC(C)=O)OO1
Plasmodium falciparum [1]
  IC50: 460 nM
Plasmodium falciparum [2]
  IC50: 840 nM

## CC[C@H](C[C@@]1(C)C[C@@H](CC)[C@@H](CC(=O)OC)OO1)C(=O)OC
Plasmodium falciparum [1]
  IC50: 780 nM
Plasmodium falciparum [2]
  IC50: 850 nM

## CC[C@H](C[C@@]1(C)C[C@@H](CC)[C@@H](CC(=O)OC)OO1)[C@@H]1O[C@H]1CC
Plasmodium falciparum [1]
  IC50: 700 nM
Plasmodium falciparum [2]
  IC50: 1200 nM

## CC/C=C/[C@H](CC)C[C@@]1(C)C[C@@H](CC)[C@@H](CCOC)OO1
Plasmodium falciparum [1]
  IC50: 410 nM
Plasmodium falciparum [2]
  IC50: 740 nM

## CC[C@H](C[C@@]1(C)C[C@@H](CC)[C@@H](CC(=O)OC)OO1)C(=O)O
Plasmodium falciparum [1]
  IC50: 1230 nM
Plasmodium falciparum [2]
  IC50: 1200 nM

## CC/C=C/[C@H](CC)C[C@@]1(C)C[C@@H](CC)[C@@H](CCO)OO1
Plasmodium falciparum [1]
  IC50: 480 nM
Plasmodium falciparum [2]
  IC50: 830 nM

## C[C@@H]1CC[C@H]2[C@@H](C)C(=O)O[C@@H]3O[C@@]4(C)CC[C@@H]1[C@]32OO4 [ARTEMISININ]
Plasmodium falciparum [1]
  IC50: 9 nM
Plasmodium falciparum [2]
  IC50: 13 nM

## CC/C=C/[C@H](CC)C[C@@]1(C)C[C@@H](CC)[C@@H](CC(=O)OC)OO1 [PLAKORTIN]
Plasmodium falciparum [1]
  IC50: 410 nM
Plasmodium falciparum [2]
  IC50: 870 nM
